Assay results taken from ChEMBL document CHEMBL1139923, “Biological evaluation of de-O-sulfonated analogs of salacinol, the role of sulfate anion in the side chain on the alpha-glucosidase inhibitory activity” (Bioorg Med Chem, 2007).
Calls of active or inactive are those of the source. The calls are words filed in the database; no cut-off is given here.

What was measured:
[1] = Inhibition of rat intestinal maltase
In short: (§1)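 Intestinal α-glucosidase from the in vitro assay with maltose as substrate, 74 mM in the substrate solution. Compound was dissolved in DMSO and diluted in 0.1 M maleate buffer, giving 2.5% DMSO final. Substrate, compound and enzyme solutions were incubated at 37 °C for 30 min, stopped by 2 min in boiling water, and glucose was measured by glucose-oxidase.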

[2] = Inhibition of rat intestinal sucrase
In short: (§2)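 Sucrose (74 mM in the substrate solution, 0.1 M maleate buffer) was the substrate for intestinal α-glucosidase. Test compound was added from a DMSO stock diluted in buffer (2.5% DMSO final) along with enzyme. The mixture ran 30 min at 37 °C and was halted by boiling for 2 min. Released glucose was quantified by the glucose-oxidase method.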

Rattus norvegicus [3] = species: Rattus norvegicus; experiment: Inhibition of rat intestinal sucrase at 400 ug/ml; in short: as §2
Rattus norvegicus [4] = species: Rattus norvegicus; experiment: Inhibition of rat intestinal maltase at 1092 uM; in short: as §1
Rattus norvegicus [5] = species: Rattus norvegicus; experiment: Inhibition of rat intestinal maltase at 400 ug/ml; in short: as §1

Structure (SMILES) | IC50 [1] [µM] | IC50 [2] [µM] | inhibition (Rattus norvegicus [3]) [%] | Activity (Rattus norvegicus [4]) | inhibition (Rattus norvegicus [5]) [%]
OC[C@@H]1[C@@H](O)[C@H](O)C[S@@+]1C[C@@H](O)[C@@H](O)CO [listing 1 of 2 here] | 15.6 | 3.7 | – | – | –
OC[C@H](O)[C@H](O)C[S@@+]1C[C@H](O)[C@@H](O)[C@@H]1CO | > 1090 | > 1090 | 48 | inactive | –
OC[C@@H]1[C@@H](O)[C@H](O)C[S@@+]1C[C@@H](O)[C@@H](O)CO [listing 2 of 2 here] | 14 | 3.5 | – | – | –
O=S(=O)([O-])O[C@@H](CO)[C@H](O)C[S@+]1C[C@@H](O)[C@H](O)[C@H]1CO [SALACINOL] | 9.6 | 2.5 | – | – | –
O=S(=O)([O-])O[C@@H](CO)[C@H](O)C[S@@+]1C[C@H](O)[C@@H](O)[C@@H]1CO | > 1200 | > 1200 | 21 | – | 18
